The source of these data is ChEMBL document CHEMBL1142233, “Treatment of diabetes and atherosclerosis by inhibiting fatty-acid-binding protein aP2” (2007).

Assay [1] deals with THP-1. Briefly: Reduction of cholesterol ester accumulation in human THP1 cells at 25 uM after 4 days relative to control. The class given is functional. Also noted: scale not given: the % may be the effect or the level left. In short, it runs like this:
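THP-1 monocytes were made into macrophages with 100 nM PMA for 24 h, then loaded for 24 h with 50 μg ml⁻¹ acLDL in 5% LPDS. They were then held 4 days in 10% FBS with 25 μM inhibitor or DMSO. After hexane/isopropanol extraction, cholesterol ester was taken as total minus free cholesterol, per cellular protein.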

Assay [2] deals with THP-1. Briefly: Reduction of TNF expression in human THP1 cells expressing aP2 relative to control. It is filed as functional, cell-based.
Assay [3] relates to THP-1. As to the kind of experiment: Increase in ABCA1 mRNA level in human THP1 cells at 25 uM relative to control. It is filed as functional, cell-based.
Assay [4] deals with Mus musculus. Briefly: Effect on glucose level in 5-week old apoE-/- C57BL/6J mouse fed on western diet and administered with 15 mg/kg/day, po drug at 12 week in 12-18 week late intervention study. The class given is functional. Put shortly:
(§1)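 Male Apoe−/− mice on western diet (21% fat, 0.21% cholesterol) from 4–5 weeks of age. Oral gavage for 6 weeks from age 5 or 12 weeks; vehicle 10% 1-methyl-2-pyrrolidone, 5% cremophor EL with ethanol in water. Blood taken after 6 h fast before and after treatment. Glucose by meter; insulin by ELISA; lipids and glycerol colorimetric.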

For assay [5], the system named is Mus musculus. As to the kind of experiment: Effect on triglyceride level in 5-week old apoE-/- C57BL/6J mouse fed on western diet and administered with 15 mg/kg/day, po drug at 12 week in 12-18 week late intervention study. The class given is functional. Put shortly:
as §1

The subject of assay [6] is Macrophage. As to the kind of experiment: Decrease in MCP1 production in mouse aP2+/+ macrophage cells after 24 hrs. The class given is functional, cell-based. In short, it runs like this: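 Immortalized mouse macrophage lines (aP2−/−R re-expressing aP2) kept 24 h in RPMI plus 5% LPDS with inhibitor 0–25 μM in DMSO. MCP-1 in supernatant measured by ELISA and expressed relative to inhibitor-free cells of each line. At least triplicate.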

Assay [7] concerns Mus musculus. Briefly: Effect on glycerol level in 5-week old apoE-/- C57BL/6J mouse fed on western diet and 15 mg/kg/day, po drug simultaneously in 5-11 week early intervention study. The class given is functional. In short, it runs like this:
as §1

In assay [8] the test system is THP-1. Briefly: Decrease in MCP1 production in human THP1 cells expressing aP2 after 24 hrs. It is filed as functional, cell-based. In short, it runs like this:
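THP-1 monocytes differentiated with 100 nM PMA for 24 h. Incubated 24 h in RPMI with 5% lipoprotein-deficient serum with inhibitor 0–25 μM in DMSO. Supernatant MCP-1 measured by ELISA and normalized to cellular protein. At least triplicate.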

Assay [9] has as its system Macrophage. Briefly: Increase in cholesterol efflux in mouse aP2-/- macrophage cells at 25 uM relative to control. It is filed as functional, cell-based. In short, it runs like this: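 Macrophages loaded 24 h in RPMI with 5% LPDS, 1 μCi ml⁻¹ ³H-cholesterol and 50 μg ml⁻¹ acLDL, ± 25 μM inhibitor. Equilibrated 24 h in 0.2% fatty-acid-free BSA ± inhibitor, then 4 h ± APOA1 20 μg ml⁻¹. Efflux = medium ³H as % of total, per mg protein; mouse lines normalized to untreated aP2+/+.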

Assay [10] relates to Mus musculus. Briefly: Decrease in triglyceride level in ob/ob mouse at 40 mg/kg/day, po after 6 weeks relative to control. It is filed as functional.
Assay [11] relates to Mus musculus. Briefly: Decrease in blood glucose level in fed ob/ob mouse at 40 mg/kg/day, po after 2 weeks. It is filed as functional, organism-based. Put shortly:
(§2)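 Male ob/ob mice given oral gavage daily for 6 weeks from 8 weeks old, n = 6 per group. Blood taken after 6 h fast before and after treatment; fed glucose taken at week 2. Glucose by meter on 3 μl whole blood, insulin by ultrasensitive ELISA, cholesterol, FFA and glycerol by colorimetric microplate assays.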

Assay [12] has as its system Mus musculus. As to the kind of experiment: Decrease in IL6 expression in ob/ob mouse adipose tissue at 40 mg/kg/day, po. It is filed as functional, organism-based.
Assay [13] deals with THP-1. As to the kind of experiment: Reduction of transformation of human THP1 cells to foam cells at 25 uM after 3 days relative to control. The class given is functional, cell-based. In short, it runs like this:
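PMA-differentiated THP-1 macrophages (100 nM, 24 h) were loaded with 50 μg ml⁻¹ acLDL for 24 h in 5% LPDS, then treated 3 days with 25 μM inhibitor or DMSO in 10% FBS. Cells were fixed in 10% formalin for 90 min and stained with Oil Red O for 3 h to view foam cells.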

Assay [14] relates to Mus musculus. Briefly: Decrease in Cd68 expression in ob/ob mouse adipose tissue at 40 mg/kg/day, po. It is filed as functional, organism-based.
Assay [15] has as its system Mus musculus. As to the kind of experiment: Inhibition of aP2 in 5-week old apoE-/- C57BL/6J mouse fed on western diet and administered with 15 mg/kg/day, po drug at 12 week in late intervention study assessed as reduction of atherosclerotic lesion in en face aorta relative to control. The class given is functional. Also noted: scale not given: the % may be the effect or the level left. In short, it runs like this: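 Male Apoe⁻/⁻ C57BL/6J mice were fed a western diet (21% fat, 0.21% cholesterol) from 4–5 weeks of age. They were gavaged for 6 weeks with 15 mg kg⁻¹ d⁻¹ in vehicle (10% 1-methyl-2-pyrrolidone, 5% cremophor EL with ethanol, in water), starting at 5 weeks (early) or 12 weeks (late). Perfusion-fixed, pinned-out aortas were stained with Sudan IV and lesion area was quantified.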

The subject of assay [16] is Mus musculus. Briefly: Effect on triglyceride level in 5-week old apoE-/- C57BL/6J mouse fed on western diet and 15 mg/kg/day, po drug simultaneously in 5-11 week early intervention study. It is filed as functional. In short, it runs like this: as §1
Assay [17] has as its system Mus musculus. Briefly: Attenuation of JNK1 activity in ob/ob mouse adipose tissue at 40 mg/kg/day, po. The class given is functional. In short, it runs like this: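 Adipose lysate from male ob/ob mice (oral gavage 6 weeks from 8 weeks of age) immunoprecipitated with JNK1 antibody and protein A beads. Beads incubated with 10 μCi ³²P γATP, 10 μM ATP and 5 μg c-jun fusion protein at 30 °C for 20 min, then Laemmli stop.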

In assay [18] the test system is Macrophage. Briefly: Reduction of IL1-beta expressed in mouse aP2+/+ macrophage cells relative to control. The class given is functional, cell-based. Put shortly: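 Mouse aP2⁺/⁺ and aP2-reconstituted aP2⁻/⁻ macrophage lines were grown in RPMI with FBS or 5% LPDS, with inhibitor in DMSO or vehicle. Mcp-1, Il1β, Il6 and Tnf mRNA were measured by SYBR Green qRT-PCR (annealing at 58 °C, 50 cycles), normalized to 18s rRNA and then to untreated cells. Mean ± s.e.m.; at least triplicate.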

The test system of assay [19] is Mus musculus. Briefly: Effect on cholesterol level in ob/ob mouse at 40 mg/kg/day, po after 6 weeks relative to control. The class given is functional. In short, it runs like this:
as §2

The test system of assay [20] is Mus musculus. As to the kind of experiment: Increase in free fatty acid level in ob/ob mouse at 40 mg/kg/day, po after 6 weeks relative to control. The class given is functional. Put shortly: as §2
Assay [21] has as its system Mus musculus. Briefly: Decrease in insulin level in ob/ob mouse plasma at 40 mg/kg/day, po after 6 weeks relative to control. The class given is functional, organism-based. Put shortly: as §2
Assay [22] deals with Mus musculus. Briefly: Effect on free fatty acid level in 5-week old apoE-/- C57BL/6J mouse fed on western diet and administered with 15 mg/kg/day, po drug at 12 week in 12-18 week late intervention study. It is filed as functional. In short, it runs like this:
as §1

In assay [23] the test system is THP-1. Briefly: Reduction of IL1-beta expression in human THP1 cells expressing aP2 relative to control. The class given is functional, cell-based.
A further assay has as its system Adipocyte. As to the kind of experiment: Decrease in fatty acid uptake in FABP-deficient mouse adipocytes reconstituted with exogenous aP2 after 24 hrs. It is filed as functional, cell-based. In short, it runs like this: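 Immortalized mouse pre-adipocytes differentiated with dexamethasone, IBMX, rosiglitazone and insulin, then insulin alone. Cells incubated 24 h in DMEM with 2% FBS plus inhibitor, then moved to DMEM with 2% BSA and given ³H-stearate at 37 °C for 30 min. Lysate counted by scintillation; values normalized to protein and expressed as % of untreated.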

SMILES strings stand for the structures. Active and inactive are the calls of the source. No cut-off for these calls is given here.

On to `CCc1c(-c2ccccc2)c(-c2ccccc2)nn1-c1ccccc1-c1cccc(OCC(=O)O)c1`, for which the Activity with THP-1 [1] was 44%; in the assay on Mus musculus [4], 147.2 mg/dL; with Mus musculus [5], 410.7 mg/dL; in the assay with Mus musculus [7], 2.31 mM; in the assay with THP-1 [8] it was “Dose-dependent effect”; in the assay on Mus musculus [10], 58 mg/dL. The Activity with Mus musculus [15] amounted to 51%; in the assay with Mus musculus [16], 213.6 mg/dL; in the assay on Mus musculus [17], 40%; in the assay on Mus musculus [19] it was 285.3 mg/dL; with Mus musculus [20], 0.9 mM; with Mus musculus [22], 2.55 mM. Further, the outcome with THP-1 [2], in the assay on THP-1 [3], in the assay on Macrophage [6], in the assay on Mus musculus [11], with Mus musculus [12] and in the assay with THP-1 [13] was Active. For the same compound, the result in the assay with Mus musculus [14], with Macrophage [18], in the assay on Mus musculus [21], in the assay on THP-1 [23] and in the assay on Adipocyte was Active. The outcome with Macrophage [9] was inactive.
